This note sets out measurements from ChEMBL document CHEMBL3867450, “Synthesis of Natural Acylphloroglucinol-Based Antifungal Compounds against Cryptococcus Species” (J Nat Prod, 2016).

Data set [1] in a line: Selectivity index, ratio of IC50 for African green monkey Vero cells to MIC for Cryptococcus neoformans ATCC 90113. Type of data set: toxicity, cell-based. The conditions noted are these: read-out: Selectivity Index. In short, it runs like this: (§1)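 Selectivity index is the mammalian-cell IC50 (neutral red assay, Vero or LLC-PK1) divided by the MIC against C. neoformans ATCC 90113 (modified CLSI method).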

A short description of data set [2]: Cytotoxicity against pig LLC-PK1 cells assessed as reduction in viable cells measured after 48 hrs by neutral red dye-based method. The conditions noted are these: pig (Sus scrofa). Type of data set: toxicity, cell-based. In short, it runs like this:
(§2)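 Vero (African green monkey kidney […]) and LLC-PK1 (pig kidney epithelial) cells were scored for viability by neutral red uptake. The top test concentration was 50 μg/mL. IC50 is the concentration causing 50% growth inhibition of the mammalian cells.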

The nature of data set [3]: Selectivity index, ratio of IC50 for pig LLC-PK1 cells to MIC for Cryptococcus neoformans ATCC 90113. Type of data set: toxicity, cell-based. The conditions noted are these: read-out: Selectivity Index. In short, it runs like this: as §1
A short description of data set [4]: Antifungal activity against Cryptococcus neoformans ATCC 90113 assessed as growth inhibition measured after 72 hrs by CLSI method. Type of data set: functional. Summed up: (§3)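 Susceptibility testing by a modified CLSI (formerly NCCLS) method against C. neoformans ATCC 90113, C. neoformans H99 (from Duke University) or C. gattii ATCC 32609. The top test concentration was 20 μg/mL. MIC is the lowest concentration allowing no detectable growth. IC50 is the concentration giving 50% growth inhibition.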

Data set [5] can be described thus: Cytotoxicity against African green monkey Vero cells assessed as reduction in viable cells measured after 48 hrs by neutral red dye-based method. In kind it is toxicity, cell-based. The conditions noted are these: African green monkey (Chlorocebus sabaeus). In short, it runs like this: as §2
Data set [6] has as its system Cryptococcus neoformans. As to the kind of experiment: Antifungal activity against Cryptococcus neoformans H99 assessed as growth inhibition measured after 72 hrs by CLSI method. Type of data set: functional. The conditions noted are these: var grubii H99 . Summed up:
as §3

In data set [7] the test system is Cryptococcus bacillisporus. As to the kind of experiment: Antifungal activity against Cryptococcus gattii ATCC 32609 assessed as growth inhibition measured after 72 hrs by CLSI method. In kind it is functional. The conditions noted are these: ATCC 32609, 72 h. In short, it runs like this: as §3
Data set [8] in a line: Antifungal activity against Cryptococcus neoformans ATCC 90113 assessed as growth inhibition at 20 ug/ml measured after 72 hrs by CLSI method. In kind it is functional. Summed up:
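Primary screen against C. neoformans ATCC 90113 by a modified CLSI method at 20 μg/mL. Growth inhibition above 50% at this concentration was scored as active and taken to further testing.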

Data set [9] relates to Cryptococcus neoformans. As to the kind of experiment: Antifungal activity against Cryptococcus neoformans ATCC 90113 assessed as growth inhibition at 20 ug/ml measured after 72 hrs by CLSI method. The conditions noted are these: read-out: GI.
The subject of data set [10] is Cryptococcus bacillisporus. Description: Antifungal activity against Cryptococcus gattii ATCC 32609 assessed as growth inhibition at 20 ug/ml measured after 72 hrs by CLSI method. The conditions noted are these: ATCC 32609, 72 h, read-out: GI. Type of data set: functional.

Converted amounts (≈) assume the structure as drawn. Bounds are passed on as bounds.

The term IC50 denotes the concentration that inhibits the measured activity by half. Broadly, the MIC is the smallest concentration in the dilution series that meets the test's criterion for growth inhibition. As to `CC(C)C(=O)c1c(O)cc(O)c(Cc2c(F)cccc2Cl)c1O`, the selectivity ratio stood at 16.5 in data set [1] and 15.5 in [3]. Moreover, the half-inhibitory concentration (IC50) at 48 h in [2] came to 26.3 µg/mL (≈ 77.6 µM); in data set [5], 28 µg/mL (≈ 82.7 µM). Further, the figures for the MIC in data set [4], in data set [6] and in data set [7] were 1.7 µg/mL (≈ 5.02 µM), 6.7 µg/mL (≈ 19.8 µM) and 4.2 µg/mL (≈ 12.4 µM), respectively. Moreover, the growth inhibition (GI) in data set [8] is > 50%.
As for `CCCC(=O)c1c(O)cc(O)c(C(=O)CCC)c1O`, the selectivity ratio in [1] came out at 6.9; in [3], 11.7. Also, the IC50 at 48 h was determined as 24.5 µg/mL (≈ 92 µM) in [2] and 14.5 µg/mL (≈ 54.5 µM) in data set [5]. Further, the MIC in data set [4] turned out to be 2.1 µg/mL (≈ 7.89 µM); in data set [6], 2.5 µg/mL (≈ 9.39 µM); in data set [7], 1.5 µg/mL (≈ 5.63 µM). Moreover, in data set [8], the growth inhibition (GI) was > 50%.
Regarding `CC(C)=CCC/C(C)=C/CC/C(C)=C/Cc1c(O)cc(O)c(C(=O)C(C)C)c1O`, the selectivity ratio in [1] was 3.3; in [3] it was 3.6. Also, the results for the IC50 at 48 h in data set [2] and in data set [5] were 27 µg/mL (≈ 67.4 µM) and 25 µg/mL (≈ 62.4 µM), respectively. Moreover, the MIC in data set [4] turned out to be 7.5 µg/mL (≈ 18.7 µM); in data set [6], 5 µg/mL (≈ 12.5 µM); in [7] it was 7.5 µg/mL (≈ 18.7 µM). Moreover, the growth inhibition (GI) in data set [8] was > 50%.
For the molecule `CCOC(=O)Cc1c(O)cc(O)c(C(=O)C(C)C)c1O`, the growth inhibition (GI) in data set [8] is < 50%. Also, the inhibition of growth at 20 µg/mL in [9] and in data set [10] was < 50% each time.
On to `CC(C)C(=O)c1c(O)cc(O)c(C(=O)c2ccccc2)c1O`, for which the selectivity ratio in [1] came out at 2.3; in [3] it was 4.3. In addition, the IC50 at 48 h amounted to 42.5 µg/mL (≈ 142 µM) in data set [2] and 23 µg/mL (≈ 76.6 µM) in data set [5]. The results for the MIC in data set [4], in data set [6] and in [7] were 10 µg/mL (≈ 33.3 µM), 10 µg/mL (≈ 33.3 µM) and 8.3 µg/mL (≈ 27.6 µM), respectively. For the same molecule, the growth inhibition (GI) in [8] was > 50%.
`CC(C)C(=O)c1c(O)cc(O)c(CC#N)c1O`: the growth inhibition (GI) in [8] is < 50%. For the same molecule, the inhibition of growth at 20 µg/mL in [9] and in data set [10] was < 50% in each case.
With `COc1cc(C(=O)c2c(O)cc(O)c(C(=O)C(C)C)c2O)cc(OC)c1OC`, the growth inhibition (GI) in [8] was < 50%. Moreover, the inhibition of growth at 20 µg/mL in [9] and in data set [10] was < 50% in each case.
With `CC(C)=CCC/C(C)=C/Cc1c(O)cc(O)c(C(=O)C(C)C)c1O`, the selectivity ratio in data set [1] came to 13.2; in data set [3], 14.4. Moreover, the IC50 at 48 h in [2] is 24.5 µg/mL (≈ 73.7 µM); in data set [5] it was 22.5 µg/mL (≈ 67.7 µM). Also, the MIC was 1.7 µg/mL (≈ 5.11 µM) in [4], 1.7 µg/mL (≈ 5.11 µM) in [6] and 1 µg/mL (≈ 3.01 µM) in data set [7]. The growth inhibition (GI) in data set [8] was > 50%.
For `CC(C)C(=O)c1c(O)cc(O)c(Cc2ccccc2)c1O`, the selectivity ratio in [1] worked out at 4.2; in data set [3] it was 4.3. The IC50 at 48 h turned out to be 28.5 µg/mL (≈ 99.5 µM) in [2] and 28 µg/mL (≈ 97.8 µM) in data set [5]. For the same molecule, the MIC in data set [4] was 6.7 µg/mL (≈ 23.4 µM); in data set [6], 16.7 µg/mL (≈ 58.3 µM); in [7], 10 µg/mL (≈ 34.9 µM). For the same molecule, in data set [8], the growth inhibition (GI) was > 50%.
As to `CC(C)C(=O)c1c(O)cc(O)cc1OCc1c(Cl)cccc1Cl`, the values for the selectivity ratio in data set [1] and in [3] were 3.9 and 4.2, respectively. For the same molecule, the IC50 at 48 h in [2] came out at 34.5 µg/mL (≈ 97.1 µM); in data set [5] it was 32.5 µg/mL (≈ 91.5 µM). For the same molecule, the MIC in data set [4] came out at 8.3 µg/mL (≈ 23.4 µM); in data set [6] it was 5 µg/mL (≈ 14.1 µM); in data set [7] it was 5 µg/mL (≈ 14.1 µM). Also, the growth inhibition (GI) in [8] was > 50%.
For the molecule `CC(C)=CCc1c(O)cc(O)c(C(=O)C(C)C)c1O`, the selectivity ratio in data set [1] is 3.6; in data set [3] it was 6.2. Also, the IC50 at 48 h in [2] came to 31 µg/mL (≈ 117 µM); in data set [5], 18 µg/mL (≈ 68.1 µM). Moreover, the MIC in data set [4] is 5 µg/mL (≈ 18.9 µM); in data set [6], 8.3 µg/mL (≈ 31.4 µM); in [7], 5 µg/mL (≈ 18.9 µM). The growth inhibition (GI) in data set [8] was > 50%.
Take `CCCC(=O)c1c(O)cc(O)c(CC=C(C)C)c1O`: the selectivity ratio in data set [1] was 4.9; in data set [3], 8.5. Moreover, the IC50 at 48 h worked out at 28 µg/mL (≈ 106 µM) in data set [2] and 16.3 µg/mL (≈ 61.7 µM) in [5]. The minimum inhibitory concentration (MIC) came to 3.3 µg/mL (≈ 12.5 µM) in [4], 8.3 µg/mL (≈ 31.4 µM) in data set [6] and 5 µg/mL (≈ 18.9 µM) in data set [7]. Further, the growth inhibition (GI) in data set [8] is > 50%.
